pIC50: −log10 of the molar value.
Each compound was assayed against Glutamate NMDA receptor (assay: Displacement of [3H]-MK-801 from rat cortical membranes NMDA receptor by beta counting analysis in absence of spermine).
Procedure, shortened: (§1)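 Membranes from rat frontoparietal cortex and hippocampus, prepared in 50 mM Tris acetate pH 7.0. 5 nM [3H]MK-801 was incubated with membranes (~1 mg wet tissue) for 3 h at 23 °C in 10 mM Tris acetate pH 7.0 with 10 µM glutamate and glycine, in triplicate, with or without 30 µM spermine. Compounds were tested at 3–4 concentrations. Nonspecific binding was set with 100 µM (S)-ketamine. Bound ligand was filtered and scintillation-counted. Spermine sensitivity = IC50 (with spermine)/IC50 (without).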
With `N=C(N)c1ccc(OCc2ccc(COc3ccc(C(=N)N)cc3)cc2)cc1` the pIC50 was 5.28.
`CN(CCCN(C)c1ccc(C(=N)N)cc1)c1ccc(C(=N)N)cc1` gave a pIC50 of 5.74.
Work on `Cc1ccc(S(=O)(=O)N(CCOc2ccc(C(=N)N)cc2)CCOc2ccc(C(=N)N)cc2)cc1` yielded a pIC50 of 6.62.
`N=C(N)c1ccc(NCCNc2ccc(C(=N)N)cc2)cc1` was tested, and the pIC50 was 5.70.
Compound `CCN(CCNc1ccc(C(=N)N)cc1)c1ccc(C(=N)N)cc1` has a pIC50 of 5.58.

The compounds below were run against Glutamate NMDA receptor (assay: Displacement of [3H]-MK-801 from rat cortical membranes NMDA receptor by beta counting analysis in presence of 30 uM spermine).
Procedure, shortened: as §1
`N=C(N)c1ccc(OCc2ccc(COc3ccc(C(=N)N)cc3)cc2)cc1` gave a pIC50 of 4.59.
`CN(CCCN(C)c1ccc(C(=N)N)cc1)c1ccc(C(=N)N)cc1` showed a pIC50 of 4.61.
`Cc1ccc(S(=O)(=O)N(CCOc2ccc(C(=N)N)cc2)CCOc2ccc(C(=N)N)cc2)cc1` gave a pIC50 of 5.88.
In the case of `N=C(N)c1ccc(NCCNc2ccc(C(=N)N)cc2)cc1`, the pIC50 was 4.29.
With `CCN(CCNc1ccc(C(=N)N)cc1)c1ccc(C(=N)N)cc1` the pIC50 was 4.32.

Each compound was assayed against Glutamate NMDA receptor (assay: Displacement of [3H]-ifenprodil from rat cortical membranes NMDA receptor by beta counting analysis in absence of spermine).
`N=C(N)c1ccc(OCc2ccc(COc3ccc(C(=N)N)cc3)cc2)cc1` showed a pIC50 of 4.97.
Compound `CN(CCCN(C)c1ccc(C(=N)N)cc1)c1ccc(C(=N)N)cc1` has a pIC50 of 4.51.
Compound `Cc1ccc(S(=O)(=O)N(CCOc2ccc(C(=N)N)cc2)CCOc2ccc(C(=N)N)cc2)cc1` has a pIC50 of 6.39.
With `N=C(N)c1ccc(NCCNc2ccc(C(=N)N)cc2)cc1` the pIC50 was 6.12.
Compound `CCN(CCNc1ccc(C(=N)N)cc1)c1ccc(C(=N)N)cc1` has a pIC50 of 4.89.

Each compound was assayed against Glutamate NMDA receptor (Rattus norvegicus) (UniProt P35439+Q00959+Q00960+Q00961+Q62645+Q8VHN2+Q9R1M7) (assay: Ratio of IC50 for displacement of [3H]-MK-801 from rat cortical membranes NMDA receptor in presence of 30 uM spermine to IC50 for displacement of [3H]-MK-801 from rat cortical membranes NMDA receptor in absence of 30 spermine).
Procedure, shortened: as §1
Compound `N=C(N)c1ccc(OCc2ccc(COc3ccc(C(=N)N)cc3)cc2)cc1` has a Ratio IC50 of 5.25.
`CN(CCCN(C)c1ccc(C(=N)N)cc1)c1ccc(C(=N)N)cc1` was tested, and the Ratio IC50 was 14.7.
Compound `Cc1ccc(S(=O)(=O)N(CCOc2ccc(C(=N)N)cc2)CCOc2ccc(C(=N)N)cc2)cc1` has a Ratio IC50 of 6.28.
Compound `N=C(N)c1ccc(NCCNc2ccc(C(=N)N)cc2)cc1` has a Ratio IC50 of 30.2.
Compound `CCN(CCNc1ccc(C(=N)N)cc1)c1ccc(C(=N)N)cc1` has a Ratio IC50 of 19.3.
